{
  "source": "ChEMBL document CHEMBL4312027",
  "about": "“Synthesis, characterization, and biological activity of a triphenylphosphonium-containing imidazolium salt against select bladder cancer cell lines” (Eur J Med Chem, 2020)",
  "key": {"[1]": {"test_system": "RT-112", "test": "Induction of mitochondrial membrane depolarization in human RT112 cells at 100 uM incubated for 1 hr and measured after 2 hrs recovery time by JC-1 staining based confocal microscopy", "assay_type": "functional, cell-based", "method_in_brief": "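RT112 cells plated on glass-bottom dishes and incubated overnight. They were treated for 45 min, then JC-1 (final 10 μg/mL) was added to the medium for a further 15 min. Live cells were imaged by confocal microscopy (ex 485 nm; em 530 and 590 nm) every 15 min for 6 h. Red polarized versus green depolarized mitochondria were scored, with CCCP as positive control.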"}, "[2]": {"test_system": "RT-112", "test": "Mito-toxicity in mitochondria isolated from human RT112 cells assessed as increase in cytochrome C release at 100 uM incubated for 1 hr and measured after 1 to 4 hrs incubation in preservative buffer by Western blot analysis", "assay_type": "functional"}},
  "note": "Calls of active or inactive are those of the source. The rule behind the calls is not given here.",
  "data": [
    {"smiles": "N#CC(C#N)=NNc1cccc(Cl)c1", "values": [
      {"measurement": "Activity", "setting": "[1]", "result": "Active"},
      {"measurement": "Activity", "setting": "[2]", "result": "Active"}
    ]}
  ]
}
